Test results from ChEMBL document CHEMBL1121546, “Studies on antimicrobial agents. 1. Synthesis and relation between the antimicrobial activities and certain physicochemical properties of some N'-(pyridinoacetyl) fatty acid hydrazides” (1980).

What was measured:
Staphylococcus aureus = assay: Minimum inhibitory concentration was evaluated in vitro againist Staphylococcus aureus Smith.; assay type: functional
Method in brief: (§1)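 Compounds dissolved in water, 50% Me₂SO–water or 100% Me₂SO. They were first screened by disk-plate, and those active at 1000 μg/mL went on to the autotitration method using an automatic diluting device. Bacteria were inoculated into tryptose phosphate broth and incubated at 37 °C for 18-20 h. MIC is the lowest drug level giving complete absence of growth (turbidity).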

Candida albicans = assay: Minimum inhibitory concentration was evaluated in vitro againist P. Candida albicans 10231; assay type: functional
Method in brief: (§2)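 Compounds in water, 50% Me₂SO–water or 100% Me₂SO. Disk-plate prescreen, with those active at 1000 μg/mL then titrated by autodilution. Fungi were grown in proteose peptone no. 3 maltose at 23 °C for 3-5 days. MIC was read as the lowest drug level showing no turbidity.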

Klebsiella pneumoniae = assay: Minimum inhibitory concentration was evaluated in vitro againist Klebsiella pneumoniae 39645; assay type: functional; method in brief: as §1
Proteus mirabilis = assay: Minimum inhibitory concentration was evaluated in vitro againist Proteus mirabilis MGH-1; assay type: functional; method in brief: as §1
Trichophyton benhamiae = assay: Minimum inhibitory concentration was evaluated in vitro againist P. Trichophyton mentagrophytes 9129; assay type: functional, Arthroderma benhamiae; method in brief: as §2
Streptococcus pyogenes = assay: Minimum inhibitory concentration was evaluated in vitro againist P. Streptococcus pyogenes C-203; assay type: functional; method in brief: as §1
Proteus vulgaris = assay: Minimum inhibitory concentration was evaluated in vitro againist Proteus vulgaris 9920; assay type: functional; method in brief: as §1
Aspergillus niger = assay: Minimum inhibitory concentration was evaluated in vitro againist P. As. niger 16404; assay type: functional; method in brief: as §2
Pseudomonas aeruginosa = assay: Minimum inhibitory concentration was evaluated in vitro againist P. Ps. aeruginosa MGH-2; assay type: functional; method in brief: as §1
Escherichia coli = assay: Minimum inhibitory concentration was evaluated in vitro againist Escherichia coli Vogel; assay type: functional; method in brief: as §1

MIC (Staphylococcus aureus) [µM] | MIC (Candida albicans) [µM] | MIC (Klebsiella pneumoniae) [µM] | MIC (Proteus mirabilis) [µM] | MIC (Trichophyton benhamiae) [µM] | MIC (Streptococcus pyogenes) [µM] | MIC (Proteus vulgaris) [µM] | MIC (Aspergillus niger) [µM] | MIC (Pseudomonas aeruginosa) [µM] | MIC (Escherichia coli) [µM] | SMILES
19.6 | 19.6 | > 79 | > 79 | 39 | 9.8 | > 79 | 39 | > 39 | > 39 | CCCCCCCCCCCCCC(=O)NNC(=O)C[n+]1ccccc1
4.6 | 18 | > 74 | > 74 | 37 | 9.1 | > 74 | 37 | > 37 | > 37 | CCCCCCCCCCCCCCCC(=O)NNC(=O)C[n+]1ccccc1
85 | 170 | 680 | 1400 | 170 | 42 | 680 | 170 | 340 | 340 | CCCCCCCCCCCC(=O)NNC(=O)C[n+]1ccccc1
> 34 | > 17 | > 69 | > 69 | > 17 | 1.1 | > 69 | > 34 | > 34 | > 69 | CCCCCCCCCCCCCCCCCC(=O)NNC(=O)C[n+]1ccccc1
366 | 730 | > 1500 | > 1500 | 1500 | 370 | > 1500 | 1500 | > 1500 | > 1500 | CCCCCCCCCC(=O)NNC(=O)C[n+]1ccccc1
> 1600 | > 1600 | > 1600 | > 1600 | > 1600 | 1600 | > 1600 | > 1600 | > 1600 | > 1600 | CCCCCCCC(=O)NNC(=O)C[n+]1ccccc1
> 17 | > 17 | > 69 | > 69 | > 17 | 1.1 | > 69 | > 34 | > 34 | > 69 | CCCCCCCC/C=C\CCCCCCCC(=O)NNC(=O)C[n+]1ccccc1
